Test [1] deals with A2780. As to the kind of experiment: cytotoxic activity toward A2780 ovarian human cell line sensitive (S) to cisplatin in experiment 2. The test is classed as functional, cell-based.
The subject of test [2] is A2780. The experiment in a line: cytotoxic activity toward A2780 ovarian human cell line resistant (R) to cisplatin in experiment 2. Type of test: functional, cell-based.
Test [3] in a line: Ratio of cytotoxic activity against resistant cell line to that of sensitive cell line. The test is classed as functional.
Test [4] relates to A2780. As to the kind of experiment: cytotoxic activity toward A2780 ovarian human cell line resistant (R) to cisplatin in experiment 5. The test is classed as functional, cell-based. Put shortly:
(§1)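 A2780/R human ovarian carcinoma cells, made cisplatin-resistant by repeated weekly 1-h exposure of the parental line to 50 μM cisplatin, kept in RPMI 1640 with FBS at 37 °C and 5% CO2. Exponentially growing cells were exposed to compound for 72 h, and growth was read by SRB assay in RPMI 1640 + 5% FBS. IC50 is the mean ± SE of at least three determinations, or the mean of two.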

Test [5] has as its system A2780. As to the kind of experiment: cytotoxic activity toward A2780 ovarian human cell line sensitive (S) to cisplatin in experiment 5. The test is classed as functional, cell-based. Put shortly: (§2)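 Cisplatin-sensitive parental A2780/S human ovarian carcinoma cells, grown in RPMI 1640 with FBS at 37 °C under 5% CO2 and subcultured twice weekly. Exponentially growing cells were treated for 72 h, and growth inhibition was measured by sulforhodamine B assay in RPMI 1640 + 5% FBS. IC50 is the mean ± SE of ≥3 determinations, or the mean of two.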

The subject of the next test is L1210. As to the kind of experiment: Cytotoxicity measured against L1210 cell line. Type of test: functional, cell-based, Mus musculus.
Test [6] has as its system A2780. As to the kind of experiment: cytotoxic activity toward A2780 ovarian human cell line sensitive (S) to cisplatin. The test is classed as functional, cell-based. The gist of the method: as §2
The subject of test [7] is A2780. As to the kind of experiment: cytotoxic activity toward A2780 ovarian human cell line sensitive (S) to cisplatin in experiment 1. The test is classed as functional, cell-based. Put shortly:
as §2

Test [8] deals with A2780. The experiment in a line: cytotoxic activity toward A2780 ovarian human cell line sensitive (S) to cisplatin in experiment 3. The test is classed as functional, cell-based. Put shortly: as §2
The test system of test [9] is A2780. The experiment in a line: cytotoxic activity toward A2780 ovarian human cell line resistant (R) to cisplatin in experiment 3. The test is classed as functional, cell-based. The gist of the method: as §1
The subject of test [10] is A2780. The experiment in a line: cytotoxic activity toward A2780 ovarian human cell line sensitive (S) to cisplatin in experiment 8. Type of test: functional, cell-based. The gist of the method:
as §2

Test [11] relates to A2780. As to the kind of experiment: cytotoxic activity toward A2780 ovarian human cell line resistant (R) to cisplatin in experiment 8. The test is classed as functional, cell-based. Put shortly: as §1

A value given as a limit tells only on which side of the number the result lay.

For orientation: IC50 means the concentration needed to halve the response being measured. A higher IC50 goes with a need for much substance. With AUCYCLAM, the IC50 is 99 µM in the test on A2780 [1] and above 120 µM in the test with A2780 [2] (a2780). On to AUCL(DIEN) [listing 1 of 2 here], for which the Ratio in test [3] was found to be 2.28.

As to AUPHEN [listing 1 of 2 here], the IC50 in the test on A2780 [4] was 3.49 µM; in the test on A2780 [5], 3.8 µM. With [Pt-(en2)]Cl2, half-maximal inhibition in the test on L1210 (IC50) was put at 1680 µM. Regarding AUCL3(EN2) [listing 1 of 2 here], in test [3], the Ratio was found to be 2.03. In the test on A2780 [6], [AuCl4]- had an IC50 of 11 µM. Turning to `c1ccc(-c2cccc(-c3ccccn3)n2)nc1` [TERPYRIDINE], the 50% inhibitory concentration (IC50) was found to be 0.125 µM in the test with A2780 [7] (Homo sapiens, A2780) and 0.36 µM in the test on A2780 [2] (Homo sapiens, A2780). Moreover, the Ratio in test [3] was 2.88. As to AUCL3(EN2) [listing 2 of 2 here], the values for the IC50 with A2780 [8] (a2780) and in the test with A2780 [9] (a2780) were 8.36 µM and 17 µM, respectively. [Pt-(dien)Cl]Cl displayed a half-maximal inhibitory concentration (IC50) in the test on L1210 of 271 µM. Turning to CISPLATIN [listing 1 of 2 here], the IC50 in the test on A2780 [10] came out at 1.22 µM; with A2780 [11], 14.2 µM; in the test with L1210, 2.3 µM.

As to AU(TERPY) [listing 1 of 2 here], the IC50 is 0.2 µM with A2780 [7] (a2780) and 0.37 µM in the test with A2780 [9] (a2780). On to `c1cnc2c(c1)ccc1cccnc12` [PHENANTHROLINE], for which the IC50 turned out to be 3.66 µM in the test on A2780 [8] (Homo sapiens, A2780) and 2.73 µM in the test on A2780 [9] (Homo sapiens, A2780). Also, the Ratio in test [3] stood at 0.75. For the compound AU(TERPY) [listing 2 of 2 here], in test [3], the Ratio came to 1.23. Still for that read-out and setting: the same measure for CISPLATIN [listing 2 of 2 here]: 11.6. As to AUCL(DIEN) [listing 2 of 2 here], the IC50 was found to be 8.2 µM with A2780 [1] and 18.7 µM with A2780 [9] (a2780).

As to AUPHEN [listing 2 of 2 here], in test [3], the Ratio was found to be 0.92.

Source of the values: ChEMBL document CHEMBL1133650, “Gold(III) complexes as potential antitumor agents: solution chemistry and cytotoxic properties of some selected gold(III) compounds” (J Med Chem, 2000).
